Experimental data: ChEMBL document CHEMBL1139207, “Pyrroloacridine alkaloids from Plakortis quasiamphiaster: structures and bioactivity” (J Nat Prod, 2007)
Activity calls are given as the source filed them. The rule behind the calls is not given here.

Columns and labels:
Saccharomyces cerevisiae [1] = test: Inhibition of wild type Saccharomyces cerevisiae by yeast halo assay; type: functional, organism-based
Procedure, shortened: (§1)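 Diploid S. cerevisiae BY4743 (top1∆ or wild type) from overnight culture seeded into YPD-H agar (YPD buffered with 25 mM HEPES, pH 7) and cooled 30 min. DMSO stocks were pin-transferred at 200 nL into the agar. Plates read by absorbance at 544 nm, growth-inhibition halo diameter measured, and top1∆ growth compared with wild type.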

Saccharomyces cerevisiae [2] = test: Inhibition of Saccharomyces cerevisiae top1delta by yeast halo assay; type: functional, organism-based; procedure, shortened: as §1
[3] = Cytotoxicity against human H116 cells by disk diffusion assay; type: cell-based
Saccharomyces cerevisiae [4] = test: Inhibition of Saccharomyces cerevisiae top1delta in liquid culture; type: functional
Procedure, shortened: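 Diploid S. cerevisiae BY4743 top1∆ and wild type grown in 100 µL liquid cultures with six 2-fold dilutions of compound alongside DMSO controls. Absorbance at 544 nm read every 30 min. Doubling time computed at each concentration and compared with the DMSO doubling time; LC50 derived.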

[5] = Induction of Top2-mediated catenation of DNA; type: functional
[6] = Cytotoxicity against human H116 cells by clonogenic assay after 168 hrs; type: cell-based; settings: h116, 168 h
Procedure, shortened: (§2)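 Clonogenic survival of human colon H-116 cells over a range of concentrations, exposed for 2, 24 or 168 h (168 h being continuous over the 7-day incubation). Value reported as the concentration giving 10% surviving fraction (S10), read from the concentration-response curve.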

[7] = Cytotoxicity against human H116 cells by clonogenic assay after 24 hrs; type: cell-based; settings: h116, 24 h; procedure, shortened: as §2
[8] = Cytotoxicity against human H116 cells by clonogenic assay after 2 hrs; type: cell-based; settings: h116, 2 h; procedure, shortened: as §2

CCC/C=C/CCCCCCCCCCCC[C@]1(C)OC(=O)[C@@H](CO)[C@@H]1O [AMPHIASTERIN B2]
Activity (Saccharomyces cerevisiae [1]): inactive | Activity (Saccharomyces cerevisiae [2]): inactive | Activity [3]: Not Active

CCC/C=C/CCCCCCCCCC[C@]1(C)OC(=O)[C@@H](CO)[C@@H]1O [AMPHIASTERIN B1]
Activity (Saccharomyces cerevisiae [1]): inactive | Activity (Saccharomyces cerevisiae [2]): inactive | Activity [3]: Not Active

O=C1CCNC2=C1C(=O)c1[nH]cc3c1c2nc1ccccc13 [PLAKINIDINE E]
LC50 (Saccharomyces cerevisiae [4]): 33 µM | Activity (Saccharomyces cerevisiae [1]): Non-toxic | Activity (Saccharomyces cerevisiae [2]): Toxic | Activity [3]: Not Active

Cn1ccc2c(c1=O)C(=O)c1nccc3c1c-2nc1ccccc13
Activity [5]: Active

CNc1c2c(c3nc4ccccc4c4c3c1N=C4)NCCC2=O [PLAKINIDINE A]
Activity [6]: 150 ng/mL | Activity (Saccharomyces cerevisiae [1]): inactive | Activity (Saccharomyces cerevisiae [2]): inactive | Activity [3]: Active | Activity [7]: 1.5 µg/mL | Activity [8]: 20 µg/mL
